Data: ChEMBL document CHEMBL4382210, “Identification of novel benzothiopyranone compounds against Mycobacterium tuberculosis through scaffold morphing from benzothiazinones” (Eur J Med Chem, 2018)
Values after ≈ are worked out from the molar mass of the structure shown.

Experiments:
[1] = tested on: Mycobacterium tuberculosis; test: Antimicrobial activity against Mycobacterium tuberculosis H37Rv after 7 days by MABA; type: functional; conditions: 168 h
In short: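 Strain H37Rv or clinical isolates grown to late log phase in 7H9-ADC-TG, washed, resuspended in PBS, filtered (8 µm) and frozen. On day 7 Tween 80 and alamar blue added, read 16–24 h later (ex 530/em 590). MIC = lowest concentration giving ≥90% fluorescence reduction versus bacterium-only controls.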

Vero = test: Cytotoxicity against African green monkey Vero cells assessed as reduction in cell viability after 48 hrs by MTT assay; type: cell-based; conditions: Chlorocebus sabaeus
In short: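 Vero or HepG2 cells in RPMI1640 with 10% FBS at 37 °C, 5% CO2, seeded at 4×10^5 cells/mL. Threefold dilutions at 64–0.26 µg/mL final for 48 h. Cells then washed with HBSS, MTT added for 4 h, absorbance read at 492 nm. IC50 taken relative to untreated control.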

[2] = Metabolic stability in CD-1 mouse liver microsomes assessed as parent compound remaining at 1 uM measured after 30 mins in presence of NADPH by LC-MS/MS analysis; type: ADME, Microsome; conditions: read-out: Stability
In short: (§1)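 Male CD-1 mouse or pooled human liver microsomes (1 mg/mL protein), compound at 1 µM, 37 °C. Reaction started with 1 mM NADPH and quenched with cold ACN/MeOH containing internal standard. Parent remaining measured by LC-MS/MS; the 30-min value is normalised to time zero.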

[3] = Metabolic stability in human liver microsomes assessed as parent compound remaining at 1 uM measured after 30 mins in presence of NADPH by LC-MS/MS analysis; type: ADME, Microsome; conditions: read-out: Stability; in short: as §1
[4] = Inhibition of Mycobacterium tuberculosis DprE1 expressed in Escherichia coli BL21(DE3) by fluorescence based assay
In short: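 Buffer: 50 mM Hepes pH 7.5, 100 mM NaCl, 1.5% DMSO, 100 µM Tween-20, 2 µM FAD, 50 µM resazurin. DprE1 (1 µM) with 1 mM FPR at 30 °C across inhibitor concentrations. Resorufin formation followed by fluorescence (ex 530/em 595 nm).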

Compound: O=c1cc(N2CCN(CC3CCCCC3)CC2)oc2c([N+](=O)[O-])cc(C(F)(F)F)cc12
- MIC90 [1]: 0.116 µg/mL (≈ 0.264 µM)
- IC50 (Vero): 10.6 µg/mL (≈ 24.1 µM)

Compound: O=c1cc(NCC2CCCCC2)sc2c([N+](=O)[O-])cc(C(F)(F)F)cc12
- MIC90 [1]: 0.402 µg/mL (≈ 1.04 µM)
- IC50 (Vero): > 64 µg/mL

Compound: O=c1cc(NCc2ccccc2)sc2c([N+](=O)[O-])cc(C(F)(F)F)cc12
- MIC90 [1]: > 32 µg/mL
- IC50 (Vero): > 64 µg/mL

Compound: O=c1cc(Nc2ccccc2)sc2c([N+](=O)[O-])cc(C(F)(F)F)cc12
- MIC90 [1]: > 32 µg/mL
- IC50 (Vero): > 64 µg/mL

Compound: O=C1CN(c2cc(=O)c3cc(C(F)(F)F)cc([N+](=O)[O-])c3s2)CCN1CC1CCCCC1
- MIC90 [1]: < 0.016 µg/mL
- remaining at 0.5 h, 1 µM [2]: 7.38%
- remaining at 0.5 h, 1 µM [3]: 86.6%
- IC50 (Vero): > 64 µg/mL

Compound: CC1CN(c2nc(=O)c3cc(C(F)(F)F)cc([N+](=O)[O-])c3o2)CCN1CC1CCCCC1 (configuration not stated)
- MIC90 [1]: < 0.016 µg/mL
- IC50 (Vero): 10.9 µg/mL (≈ 23.9 µM)

Compound: O=c1cc(NCc2ccc3c(c2)OCCO3)sc2c([N+](=O)[O-])cc(C(F)(F)F)cc12
- MIC90 [1]: 0.03 µg/mL (≈ 0.0684 µM)
- IC50 (Vero): > 64 µg/mL

Compound: O=c1nc(NCc2ccccc2)oc2c([N+](=O)[O-])cc(C(F)(F)F)cc12
- MIC90 [1]: 30.5 µg/mL (≈ 83.6 µM)
- IC50 (Vero): 25.4 µg/mL (≈ 69.4 µM)

Compound: CN(Cc1ccc2c(c1)OCCO2)c1cc(=O)c2cc(C(F)(F)F)cc([N+](=O)[O-])c2o1
- MIC90 [1]: < 0.016 µg/mL
- IC50 (Vero): 29.4 µg/mL (≈ 67.4 µM)

Compound: CC1COC2(CCN(c3nc(=O)c4cc(C(F)(F)F)cc([N+](=O)[O-])c4o3)CC2)O1 (configuration not stated)
- MIC90 [1]: < 0.016 µg/mL
- IC50 (Vero): 9.21 µg/mL (≈ 22.2 µM)

Compound: CC1CN(c2nc(=O)c3cc(C(F)(F)F)cc([N+](=O)[O-])c3o2)CCN1Cc1ccccc1 (configuration not stated)
- MIC90 [1]: < 0.016 µg/mL
- IC50 (Vero): 15.6 µg/mL (≈ 34.8 µM)

Compound: O=c1nc(N2CCN(Cc3ccccc3)CC2)oc2c([N+](=O)[O-])cc(C(F)(F)F)cc12
- MIC90 [1]: 3.93 µg/mL (≈ 9.05 µM)
- IC50 (Vero): 33.5 µg/mL (≈ 77.1 µM)

Compound: O=c1nc(NCc2cccc(F)c2)oc2c([N+](=O)[O-])cc(C(F)(F)F)cc12
- MIC90 [1]: > 32 µg/mL
- IC50 (Vero): > 64 µg/mL

Compound: CC1CN(c2cc(=O)c3cc(C(F)(F)F)cc([N+](=O)[O-])c3s2)CCN1CC1CCCCC1 (configuration not stated)
- MIC90 [1]: < 0.016 µg/mL
- remaining at 0.5 h, 1 µM [2]: 59.9%
- remaining at 0.5 h, 1 µM [3]: 62.7%
- IC50 (Vero): > 64 µg/mL

Compound: COc1ccc(CNc2cc(=O)c3cc(C(F)(F)F)cc([N+](=O)[O-])c3s2)cc1OC
- MIC90 [1]: 0.902 µg/mL (≈ 2.05 µM)
- IC50 (Vero): > 64 µg/mL

Compound: CN(Cc1ccc2c(c1)OCCO2)c1cc(=O)c2cc(C(F)(F)F)cc([N+](=O)[O-])c2s1
- MIC90 [1]: < 0.016 µg/mL
- remaining at 0.5 h, 1 µM [2]: 6.46%
- remaining at 0.5 h, 1 µM [3]: 44.9%
- IC50 (Vero): > 64 µg/mL

Compound: O=c1nc(NC2CCCCC2)oc2c([N+](=O)[O-])cc(C(F)(F)F)cc12
- MIC90 [1]: 0.118 µg/mL (≈ 0.33 µM)
- IC50 (Vero): 5.39 µg/mL (≈ 15.1 µM)

Compound: C[C@H]1COC2(CCN(c3nc(=O)c4cc(C(F)(F)F)cc([N+](=O)[O-])c4s3)CC2)O1 [BTZ-043]
- MIC90 [1]: < 0.016 µg/mL
- IC50 [4]: 1030 nM
- IC50 (Vero): > 64 µg/mL

Compound: O=C1CN(c2cc(=O)c3cc(C(F)(F)F)cc([N+](=O)[O-])c3o2)CCN1CC1CCCCC1
- MIC90 [1]: 0.091 µg/mL (≈ 0.201 µM)
- IC50 (Vero): 9.73 µg/mL (≈ 21.5 µM)

Compound: CC1COC2(CCN(c3cc(=O)c4cc(C(F)(F)F)cc([N+](=O)[O-])c4s3)CC2)O1 (configuration not stated)
- MIC90 [1]: 0.03 µg/mL (≈ 0.0697 µM)
- remaining at 0.5 h, 1 µM [2]: 47.4%
- IC50 [4]: 630 nM
- remaining at 0.5 h, 1 µM [3]: 82.8%
- IC50 (Vero): > 64 µg/mL

Compound: O=c1cc(NCc2ccc(F)cc2)sc2c([N+](=O)[O-])cc(C(F)(F)F)cc12
- MIC90 [1]: 0.206 µg/mL (≈ 0.517 µM)
- IC50 (Vero): > 64 µg/mL
